# Experimental data collected from several papers.
# ALK: ALK tyrosine kinase receptor (ALK, Homo sapiens, UniProt Q9UM73)
# ALK C1156Y: ALK tyrosine kinase receptor (ALK, Homo sapiens, UniProt Q9UM73, C1156Y)
# ALK L1196M: ALK tyrosine kinase receptor (ALK, Homo sapiens, UniProt Q9UM73, L1196M)
Structure (SMILES),target,test,setting,quantity,result
Cc1ccc(Nc2nccc(N(C)c3ccc4c(C)n(C)nc4c3)n2)cc1S(N)(=O)=O,ALK,"enzyme activity, inhibitor",10 µM,inhibition,79%
N[C@@H]1CCN(c2nccc(-c3cnn4ncccc34)n2)C1,ALK C1156Y,binding,1 µM,remaining binding,65%
O=C(O)c1cc(-c2ccc(C3CCNCC3)cc2)c2ccc(-c3ccc(C(F)(F)F)cc3)cc2c1,ALK,"cell-free assay, competition with immobilised ligand",1 µM,remaining binding,100%
CN(C)c1ncc(F)c(-c2cnn3ncccc23)n1,ALK,binding,1 µM,remaining binding,90%
CNC(=O)c1cc2c(Oc3ccc(NC(=O)C4(C(=O)Nc5ccc(F)cc5)CC4)cc3)ccnc2cc1OC,ALK,"enzyme activity, inhibitor, radiometric",1 µM,inhibition,81%
Cc1ccc(C(=O)NCc2ccsc2)cc1C#Cc1cn(C(C)C)c2ncnc(N)c12,ALK,"enzyme activity, inhibitor",1 µM,activity vs control,103%
CNCc1ccc(-c2cc(-c3nc(-c4ccc(S(=O)(=O)C(C)C)cc4)cnc3N)on2)cc1,ALK,"enzyme activity, inhibitor",2 µM,inhibition,4%
O=C(Nc1cnn(-c2csc(C(=O)NC3COC3)c2)c1)Nc1c(F)cccc1Cl,ALK,"enzyme activity, inhibitor",5 µM,remaining activity,89.2%
CNCc1ccccc1-c1csc([C@H](C)Nc2nc(C)nc3cc(OC)c(OC)cc23)c1,ALK C1156Y,"cell-free assay, competition with immobilised ligand",1 µM,remaining binding,100%
COc1cc2c(N3CCN(C(=O)Nc4ccc(OC(C)C)cc4)CC3)ncnc2cc1OCCCN1CCCCC1,ALK,cell-free assay,0.5 µM,remaining signal,103%
Nc1ncnc2occ(-c3ccc(NC(=O)Nc4cc(C(F)(F)F)ccc4F)cc3)c12,ALK,cell-free assay,20 µM,remaining signal,0.3%
O=C(Nc1cnn(-c2csc(C(=O)NC3COC3)c2)c1)Nc1ccccc1Cl,ALK,"enzyme activity, inhibitor",5 µM,remaining activity,101%
COc1cc2ncnc(Nc3ccc(Oc4ccccc4)c(C)c3C)c2cc1OC,ALK,"enzyme activity, inhibitor",1 µM,inhibition,-3%
CN(c1nccc(-c2cnn3ncccc23)n1)C1CC1,ALK,binding,1 µM,remaining binding,100%
O=C(NCCCC1CCCCC1)c1ccc(CNC(=O)c2cnn(-c3ccccc3)c2C(F)(F)F)cc1,ALK L1196M,"cell-free assay, competition with immobilised ligand",0.1 µM,remaining binding,100%
COc1cc2nccc(Oc3ccc(NC(=O)c4c5n(n(-c6ccc(F)cc6)c4=O)CCCC5)cc3)c2cc1OC,ALK,"enzyme activity, inhibitor",0.1 µM,inhibition,-23%
Cc1ccc(C(=O)Nc2ccc(CN3CCN(C)CC3)c(C(F)(F)F)c2)cc1C#Cc1cnc2cccnn12,ALK L1196M,cell-free assay,23.5 nM,remaining signal,99%
O=C(NCc1ncc(C(F)(F)F)cc1Cl)c1ccc2c(c1)C1(CCS(=O)(=O)CC1)[C@H](C1CC1)N2S(=O)(=O)c1ccc(F)cc1,ALK,"cell-free assay, competition with immobilised ligand",1 µM,remaining binding,98%
CCN(CC)c1ccc(C2=NNC(=O)CC2C)cc1[N+](=O)[O-] (stereo not drawn),ALK,"enzyme activity, inhibitor",10 µM,remaining activity,110%
O=C1NC(=O)c2cc(Nc3ccc(F)cc3)c(Nc3ccc(F)cc3)cc21,ALK,cell-free assay,0.5 µM,remaining signal,92.6%
COc1ccc2cc(OCC3(C(=O)O)CN(C(=O)c4ccc(F)cc4)C3)ccc2c1,ALK L1196M,"cell-free assay, competition with immobilised ligand",1 µM,remaining binding,100%
CN(CCCC(F)(F)F)c1nccc(-c2cnn3ncccc23)n1,ALK L1196M,binding,1 µM,remaining binding,100%
O=C(CSc1nc2nccnc2c(=O)n1CCc1ccccc1)Nc1nccs1,ALK,"enzyme activity, inhibitor",10 µM,inhibition,11%
CNC(=O)c1cc(Oc2ccc(NC(=O)Nc3ccc(Cl)c(C(F)(F)F)c3)cc2)ccn1,ALK,"enzyme activity, inhibitor",10 µM,inhibition,45%
COc1cc(Cl)c(C(=O)N[C@@H](CN[C@H]2CC[C@@H](N)CC2)Cc2ccc(C#N)cc2)cc1-c1ccc(CN[C@H](C)c2ccc(C)cc2)o1,ALK,"enzyme activity, inhibitor",1 µM,remaining activity,96%
C[C@H]1CCN(c2nccc(-c3cnn4ncccc34)n2)C1,ALK L1196M,binding,1 µM,remaining binding,100%
CN(C(=O)c1ccccc1)c1cc(N(C)c2ccc3c(c2)CCc2ccc(C(=O)NCCN4CCOCC4)cc2C3=O)ccc1F,ALK L1196M,"cell-free assay, competition with immobilised ligand",1 µM,remaining binding,100%
CN1CC(Oc2cnc(C#N)cc2-c2ccn3nc(NC(=O)C4CC4)cc3c2)C1,ALK,"enzyme activity, inhibitor",1 µM,inhibition,0%
Cc1[nH]c(/C=C2\C(=O)Nc3ccc(F)cc32)c(C)c1C(=O)N[C@H]1CCN(C(=O)N(C)C)C1,ALK,"enzyme activity, inhibitor",0.1 µM,remaining activity,109%
CCN(CC)CCNC(=O)c1c(C)[nH]c(/C=C2\C(=O)Nc3ccc(F)cc32)c1C,ALK,cell-free assay,0.5 µM,remaining signal,16.6%
CC/C(=N\NC(=O)NCc1cccc(O)c1)c1ccc(O)c(C)c1O,"ALK tyrosine kinase receptor (ALK, Homo sapiens, UniProt Q9UM73, F1174L)","enzyme activity, inhibitor",0.1 µM,inhibition,-0.9%
CCN(CC)CCNC(=O)c1c(C)[nH]c(/C=C2\C(=O)Nc3ccc(F)cc32)c1C,ALK,"enzyme activity, inhibitor",0.1 µM,remaining activity,73%
CN([C@@H]1CCc2c(CC(=O)O)c3ccccc3n2C1)S(=O)(=O)c1ccc(F)cc1,ALK,"cell-free assay, competition with immobilised ligand",1 µM,remaining binding,78%
Oc1ccc(-c2nc(-c3ccncc3)c(-c3ccc(F)cc3)[nH]2)cc1,ALK,cell-free assay,0.5 µM,remaining signal,104%
c1cnn2ncc(-c3ccnc(N4CCC45COC5)n3)c2c1,ALK,binding,1 µM,remaining binding,78%
CN(C)c1ncnc(-c2ccc3nc(Nc4cc(CN5CCN(C(=O)CC(F)(F)F)CC5)ccn4)[nH]c3c2)c1Cl,ALK L1196M,"cell-free assay, competition with immobilised ligand",1 µM,remaining binding,79%
